From ChEMBL document CHEMBL3259813, “Design, synthesis and in vitro and in vivo antitumour activity of 3-benzylideneindolin-2-one derivatives, a novel class of small-molecule inhibitors of the MDM2-p53 interaction” (Eur J Med Chem, 2014)

Assays:
HCT-116 [1] = assay: Antiproliferative activity against human HCT116 cells expressing wild type p53 after 48 hrs by MTT assay; conditions: HCT-116, 48 h
HCT-116 [2] = assay: Antiproliferative activity against p53-deficient human HCT116 cells after 48 hrs by MTT assay; conditions: HCT-116, 48 h
A549 = assay: Antiproliferative activity against human A549 cells after 48 hrs by MTT assay; conditions: A549, 48 h
MCF7 = assay: Antiproliferative activity against human MCF7 cells after 48 hrs by MTT assay; conditions: MCF7, 48 h
CT26 = assay: Antitumor activity against mouse CT26 cells allografted in ip dosed BALB/c mouse assessed as tumor growth inhibition administered qd for 10 days; type: functional, organism-based
Summary of the method: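 CT26 cell suspension implanted s.c. in right axilla of BALB/c mice; randomised 10/group. Dosing i.p. once daily for 10 days, starting 24 h after implantation; vehicle and blank control groups. Mice sacrificed 24 h after last dose, tumours excised and weighed; inhibition = (A–B)/A×100%, A and B mean tumour weights of control and treated groups.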

Mus musculus [3] = assay: Toxicity in BALB/c mouse allografted with mouse CT26 cells assessed as body weight at 50 mg/kg, ip qd administered for 10 days (reference value: 19.45 gm); type: organism-based; design: dose 50 mg/kg, route intraperitoneal; conditions: in vivo, 240 h
Mus musculus [4] = assay: Toxicity in BALB/c mouse assessed as visible side effect at 500 mg/kg, ip up to 8 days; type: organism-based; design: dose 500 mg/kg, route intraperitoneal; conditions: in vivo, 192 h
Summary of the method: (§1)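 BALB/c mice randomised into two groups of 10; single intraperitoneal dose of 500 or 1000 mg/kg in 10% DMSO. Animals monitored for death and visible signs of toxicity over 8 days.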

Mus musculus [5] = assay: Toxicity in BALB/c mouse assessed as death at 500 mg/kg, ip up to 8 days; type: organism-based; design: dose 500 mg/kg, route intraperitoneal; conditions: in vivo, 192 h; summary of the method: as §1
HCT-116 [6] = assay: Induction of p21 expression in human HCT116 cells after 48 hrs by Western blotting analysis; type: functional, cell-based
Summary of the method: (§2)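 p53 wild-type HCT116 cells exposed to a range of concentrations for 48 h, lysed in Tris/NaCl/Triton X-100 buffer with protease inhibitors. Protein assayed by Bio-Rad method, separated by SDS-PAGE, transferred to PVDF, blocked in 5% non-fat milk. Primary antibody 2 h at room temperature, peroxidase secondary, ECL detection; beta-actin as loading control.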

HCT-116 [7] = assay: Induction of p53 expression in human HCT116 cells after 48 hrs by Western blotting analysis; type: functional, cell-based; summary of the method: as §2
HCT-116 [8] = assay: Induction of MDM2 expression in human HCT116 cells after 48 hrs by Western blotting analysis; type: functional, cell-based; summary of the method: as §2
Mus musculus [9] = assay: Toxicity in BALB/c mouse assessed as death at 1000 mg/kg, ip after 24 hrs; type: organism-based; design: dose 1000 mg/kg, route intraperitoneal; conditions: in vivo; summary of the method: as §1
Mus musculus [10] = assay: Toxicity in BALB/c mouse allografted with mouse CT26 cells assessed as body weight at 100 mg/kg, ip qd administered for 10 days (reference value: 19.45 gm); type: organism-based; design: dose 100 mg/kg, route intraperitoneal; conditions: in vivo, 240 h
HCT-116 [11] = assay: Induction of apoptosis in human HCT116 cells after 48 hrs by propidium iodide staining-based flow cytometry; type: functional, cell-based
Summary of the method: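 HCT116 cells seeded at 2×10^5/well, grown 48 h, then exposed to compound for 48 h. Cells fixed overnight in 70% ice-cold ethanol, treated with RNase A (100 µg/ml, 30 min, room temperature), stained with propidium iodide (50 µg/mL final). Analysed by flow cytometry.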

HCT-116 [12] = assay: […] in human HCT116 cells assessed as accumulation at S phase at 50 uM after 48 hrs by propidium iodide staining-based flow cytometry (reference value: 24.8%); type: functional
Summary of the method: (§3)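 HCT116 (wild-type p53) seeded at 2×10^5 cells/well, cultured 48 h, then treated with compound for 48 h. Washed in cold PBS, fixed overnight in 70% ice-cold ethanol, RNase A (100 µg/ml) 30 min at room temperature, stained with propidium iodide (50 µg/mL final). Cell cycle distribution by flow cytometry.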

HCT-116 [13] = assay: […] in human HCT116 cells assessed as accumulation at G1 phase at 50 uM after 48 hrs by propidium iodide staining-based flow cytometry (reference value: 62.5%); type: functional; summary of the method: as §3

| SMILES | GI50 (HCT-116 [1]) [µM] | GI50 (HCT-116 [2]) [µM] | GI50 (A549) [µM] | GI50 (MCF7) [µM] | other results |
| --- | --- | --- | --- | --- | --- |
| COc1ccc(/C=C2/C(=O)Nc3ccc(F)cc32)c(-c2ccc(Cl)cc2)c1 | 15.3 | 27.3 | 58.8 | > 100 |  |
| COc1ccc(/C=C2/C(=O)Nc3ccccc32)c(OC)c1 | 13.4 | 28.1 | 52.5 | 54.1 | TGI (CT26): Dose-dependent effect; Activity (Mus musculus [3]): 18.95 g; Activity (Mus musculus [4]): Non-toxic; Activity (Mus musculus [5]): Non-toxic; Activity (HCT-116 [6]): Dose-dependent effect; Activity (HCT-116 [7]): Dose-dependent effect; Activity (HCT-116 [8]): Dose-dependent effect; Activity (Mus musculus [9]): Toxic; Activity (Mus musculus [10]): 18.91 g; Activity (HCT-116 [11]): Dose-dependent effect |
| COc1ccc(/C=C2/C(=O)Nc3cc(F)ccc32)c(OC)c1 | 26.9 | 65.5 | > 100 | 88.4 |  |
| COc1cccc(/C=C2/C(=O)Nc3cc(Cl)ccc32)c1-c1ccc(C#N)cc1 | 48.3 | 110 | 81.6 | > 100 |  |
| CC(C)Oc1ccc(/C=C2/C(=O)Nc3ccc(Cl)cc32)c(OC(C)C)c1 | 29.7 | 37.7 | 42.6 | 55.7 |  |
| CC(C)Oc1ccc(/C=C2/C(=O)Nc3cc(Cl)ccc32)c(OC(C)C)c1 | 23.4 | 42 | 30.4 | 42.9 |  |
| COc1ccc(/C=C2/C(=O)Nc3ccc(Cl)cc32)c(-c2ccc(Cl)cc2)c1 | 32.2 | 135 | 86.7 | > 100 |  |
| COc1ccc(/C=C2/C(=O)Nc3ccc(Cl)cc32)c(OC)c1 | 49.2 | 126 | > 100 | > 100 |  |
| CCCOc1ccc(/C=C2/C(=O)Nc3ccc(Cl)cc32)c(OCCC)c1 | 21 | 26.1 | 30.2 | 58.4 |  |
| COc1ccc(C2=N[C@@H](c3ccc(Cl)cc3)[C@@H](c3ccc(Cl)cc3)N2C(=O)N2CCNC(=O)C2)c(OC(C)C)c1 [NUTLIN-3] | 32.1 | 55.7 | 47.6 | 48.7 | Activity (HCT-116 [12]): 8.7%; Activity (HCT-116 [13]): 53%; Activity (HCT-116 [11]): Dose-dependent effect |
| COc1ccc(/C=C2/C(=O)Nc3ccc(Cl)cc32)c(-c2ccc(C#N)cc2)c1 | 27.1 | 124 | > 100 | > 100 |  |
| COc1ccc(/C=C2/C(=O)Nc3ccc(Cl)cc32)c(Br)c1 | 53.4 | 115 | > 100 | > 100 |  |
| COc1ccc(/C=C2/C(=O)Nc3cc(F)ccc32)c(-c2ccc(C#N)cc2)c1 | 17.1 | 109 | > 100 | > 100 |  |
| CCCOc1ccc(/C=C2/C(=O)Nc3ccccc32)c(OCCC)c1 | 14.4 | 21.3 | 42.4 | 54 |  |
